High-throughput results deposited in PubChem by Johns Hopkins Ion Channel Center.
MrgX1 antag: antagonists of human MrgX1 receptor, primary screen, HEK293 cells, Fluo-4 calcium flux. Mas-related G-protein coupled receptor member X1 (Homo sapiens), Q96LB2. BAM8-22 antagonism; active compounds read low. B-score at 10 µM. 310,000 tested, 1.3% active. AID 588676, 2011;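 active = calcium-response B-score plate-corrected more than 3 library SD below zero, starting fluorescence within 5 deviations, no agonist response on first addition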;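 note: peak minus trough fluorescence over baseline after final BAM8-22 challenge near maximal dose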
Target sequence (Q96LB2 whole entry, looked up): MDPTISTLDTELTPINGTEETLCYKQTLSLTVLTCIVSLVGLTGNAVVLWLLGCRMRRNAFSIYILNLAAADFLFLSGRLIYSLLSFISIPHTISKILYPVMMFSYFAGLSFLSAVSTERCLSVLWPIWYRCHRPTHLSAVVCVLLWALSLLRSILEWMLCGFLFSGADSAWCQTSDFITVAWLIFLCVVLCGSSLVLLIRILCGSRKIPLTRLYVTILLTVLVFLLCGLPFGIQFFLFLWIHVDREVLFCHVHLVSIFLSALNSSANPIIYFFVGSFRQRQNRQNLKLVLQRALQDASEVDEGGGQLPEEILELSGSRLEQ
RGS4 pot: RGS4 potentiators or activators, primary screen, cell-based, HEK293 M3R inducible RGS4, calcium flux; 310,000 tested, 0.92% active; carbachol calcium flux Fluo4; active compounds read low; B-score at 10 µM;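 active = B-score of the integrated calcium signal more than 4 SD below the library mean, with starting fluorescence not abnormally high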;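 note: negative B-score means reduced calcium response which marks RGS4 activation or potentiation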
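Material: Inducible-RGS4 HEK293 cells carrying M3 receptor; also added: carbachol at ECmax as muscarinic agonist stimulus; incubation: compound preincubation 20 min at room temperature before agonist; signal: Fluo4-AM (2 µM) calcium-flux fluorescence, kinetic read; measure: integrated calcium ratio converted to B score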
RGS4 block: RGS4 inhibitors, primary screen, cell-based, HEK293 M3R inducible RGS4, calcium flux | 310,000 tested, 0.45% active | B-score at 10 µM | AID 463165, 2010 | Regulator of G-protein signaling 4 (Homo sapiens), P49798 | Fluo-4 calcium flux; active compounds read high; triggered by carbachol at its EC20;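 active = B-score, a plate-corrected calcium signal, over three deviations above library mean, with baseline fluorescence within five deviations of library mean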;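 note: RGS4 expression induced by doxycycline in cells with stable M3 receptor; B-score is computed from the integrated fluorescence ratio over baseline after carbachol; higher B-score means a larger calcium signal and so more RGS4 inhibition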
Target sequence (P49798 whole entry, looked up): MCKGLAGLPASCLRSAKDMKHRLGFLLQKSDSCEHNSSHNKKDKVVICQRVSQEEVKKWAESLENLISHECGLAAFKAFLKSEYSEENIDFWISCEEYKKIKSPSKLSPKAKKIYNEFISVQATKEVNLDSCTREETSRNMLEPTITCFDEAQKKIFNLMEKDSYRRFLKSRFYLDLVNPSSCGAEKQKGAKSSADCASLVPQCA
MrgX1 allo act: positive allosteric modulators of MrgX1, primary screen, HEK293 cells, Fluo-4 calcium flux | B-score at 10 µM | FDSS; active compounds read high | 310,000 tested, 0.63% active;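 active = plate-corrected calcium response at least 3 library SD above typical, normal starting fluorescence, not activating the receptor alone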;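 note: compound read alongside a low EC10 to EC30 dose of BAM8-22 agonist; peak minus trough fluorescence over baseline measured at the second addition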
MrgX1 ag: agonists of human MrgX1 receptor, primary screen, HEK293 cells, Fluo-4 calcium flux; Mas-related G-protein coupled receptor member X1 (Homo sapiens), Q96LB2; Fluo-4 calcium fluorescence, agonist mode; active compounds read high; B-score at 10 µM; 310,000 tested, 0.44% active; AID 588627, 2011;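 active = calcium response B-score plate-corrected fluorescence ratio at least 3 library SD, with starting fluorescence B-score inside 5 SD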
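Material – MrgX1-expressing HEK293 cells · Input – 15,000 cells seeded per well · Dosing – compound as first of three additions · Times – overnight seeding, then 1 h dark dye loading · Measured by – kinetic Fluo-4 NW fluorescence of intracellular calcium · Read-out – B-scored fluorescence response ratio · Benchmarks – positive and negative control wells on each plate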
MrgX1 antag conf: MrgX1 receptor antagonists, duplicate retest, confirmation, HEK293 cells, Fluo-4 calcium flux; shares compounds with MrgX1 antag; BAM8-22 calcium flux; active compounds read low; remaining BAM8-22 calcium response % of control (active compounds read low), % at 10 µM; 2,300 tested, 19% active;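 active = remaining agonist calcium response no higher than 100% minus 3 SD of agonist-only control wells, with starting fluorescence near control levels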;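 note: agonist BAM8-22 given at a near maximal EC90 to ECmax level; peak minus minimum fluorescence divided by baseline after agonist addition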
HEK293 Ca flux: nonspecific calcium signal in parental HEK293, confirmation, counter-screen for MrgX1 antagonist project, parental HEK293 cells, Fluo-4 calcium flux; shares compounds with MrgX1 antag; Fluo-4 calcium fluorescence, FDSS; fluorescence ratio F(max-min)/F0 at 10 µM; 4,000 tested, 2% active;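 active = duplicate-averaged calcium fluorescence ratio at least three times the standard deviation of buffer wells, a nonspecific response in parental cells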
HEK293 Ca counter: calcium response in parental HEK293 cells, primary screen, counter-screen for MrgX1 allosteric activator project, cell-based, Fluo-4 calcium flux, duplicate; shares compounds with MrgX1 antag; Fluo-4 fluorescence ratio; active compounds read high; fluorescence ratio F(max-min)/F0 at 10 µM; 4,000 tested, 0.4% active; AID 624114, 2012;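 active = calcium fluorescence ratio, averaged over duplicates, at least 3 SD of the buffer-well ratio, meaning a nonspecific response in receptor-free cells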;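 note: untransfected parental HEK293 lacking MrgX1 used as counterscreen for MrgX1 allosteric activators; fluorescence change taken during the second addition on a kinetic imager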
HEK293 Ca cntr2: calcium response in parental HEK293 cells, primary screen, counter-screen for MrgX1 agonist project, cell-based, Fluo-4 calcium flux, duplicate, agonist mode; Fluo-4 calcium fluorescence (FDSS); active compounds read high; shares compounds with MrgX1 antag; fluorescence ratio F(max-min)/F0 at 10 µM; 4,000 tested, 8.7% active;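 active = calcium fluorescence ratio at least three times the spread of buffer wells, meaning a non-specific response in parental cells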
* = called active by the depositor; i = inactive; . = not tested or not shown. Rows were chosen to be rich in hits. Some 3.5% of all compounds tested hit in one or more screens of this group.

SMILES | MrgX1 antag | RGS4 pot | RGS4 block | MrgX1 allo act | MrgX1 ag | MrgX1 antag conf | HEK293 Ca flux | HEK293 Ca counter | HEK293 Ca cntr2
O=C(CSc1nnc(NC(=O)C2CC(=O)N(c3ccc(F)cc3)C2)s1)NC1CCCC1 (centres undefined) | -4.9* | i | i | i | i | i | i | i | i
COc1cccc(CC2(CO)CCCN(Cc3cn[nH]c3-c3ccccc3)C2)c1 (centres undefined) | -5* | i | i | i | i | 72%* | i | i | i
COc1ccc(C2SCC(=O)N2Cc2ccccc2)cc1 (centres undefined) | i | i | i | i | i | . | . | . | .
CCOC(=O)N1CCC(=NNC(=O)NC2CCCCC2)CC1 | -21* | i | i | i | i | i | i | i | i
Cc1cccc(OCC(=O)Nc2cccc(-c3nnc(-c4ccccc4)o3)c2)c1C | i | i | i | i | i | . | . | . | .
CC1CCCCC1NC(=O)CNC(=O)c1cccs1 (centres undefined) | i | i | i | i | i | . | . | . | .
O=C(c1cc(COc2cccc3cnccc23)on1)N1CCC(c2ccccc2Cl)C1 (centres undefined) | -4.6* | i | i | i | i | i | i | i | i
CCOC(=O)N1CCN(C(=O)c2ccccc2N(C)S(C)(=O)=O)CC1 | -7.6* | i | i | i | i | i | i | i | i
CCC(C)c1ccccc1NC(=O)COC(=O)c1ccc2[nH]c3c(c2c1)CCCC3 (centres undefined) | -7.4* | i | i | i | i | i | i | i | i
COc1ccc(OCC(=O)N/N=C(\C)CC(=O)Nc2cccc([N+](=O)[O-])c2)cc1 | -11* | i | i | i | i | i | i | i | i
CCc1ccc2oc(=O)cc(CN3CCOCC3)c2c1 | i | i | i | i | i | . | . | . | .
O=C(c1ccc(Cn2c(=S)[nH]c3ccccc3c2=O)cc1)N1CCN(c2ccccn2)CC1 | -8* | i | i | i | i | 84%* | i | i | i
Cc1ccc(C)n1NC(=O)c1ccccc1[N+](=O)[O-] | i | i | i | i | i | . | . | . | .
CC1(C)CC(=O)N(CC(=O)O)c2ccccc2S1(=O)=O | i | i | i | i | i | . | . | . | .
COc1ccc(NC(=O)C2=CC(c3ccco3)=NS(=O)(=O)N2C)cc1OC | i | i | i | i | i | . | . | . | .
CC(C)c1ccccc1NC(=O)COC(=O)Cc1c[nH]c2ccccc12 | -19* | i | i | i | i | i | i | i | i
Cc1nc(=O)c(-c2ccccc2)c(C)n1-c1ccc(S(N)(=O)=O)cc1 | i | i | i | i | i | . | . | . | .
O=C(NCc1cccs1)c1cc2ccccc2o1 | -7.5* | i | i | i | i | i | i | i | i
CCN(CC)CCCNC(=O)C1CCCN(c2nnc(N3CCCC3=O)s2)C1 (centres undefined) | i | i | i | i | i | . | . | . | .
N#C/C(=C/c1ccc(N2CCCCCC2)o1)c1cccc(F)c1 | i | i | i | i | i | . | . | . | .
O=[N+]([O-])c1cc(C(F)(F)F)ccc1NCCNC(=S)Nc1ccc(Cl)cc1 | -11* | -7.1* | i | i | i | 72%* | i | i | i
